The source of these data is ChEMBL document CHEMBL3297678, “New insights into the biological properties of Crocus sativus L.: chemical modifications, human monoamine oxidases inhibition and molecular modeling studies” (Eur J Med Chem, 2014).

The target in test [1] is T1, Amine oxidase [flavin-containing] B (Homo sapiens, UniProt P27338).
T1 sequence (P27338 whole entry): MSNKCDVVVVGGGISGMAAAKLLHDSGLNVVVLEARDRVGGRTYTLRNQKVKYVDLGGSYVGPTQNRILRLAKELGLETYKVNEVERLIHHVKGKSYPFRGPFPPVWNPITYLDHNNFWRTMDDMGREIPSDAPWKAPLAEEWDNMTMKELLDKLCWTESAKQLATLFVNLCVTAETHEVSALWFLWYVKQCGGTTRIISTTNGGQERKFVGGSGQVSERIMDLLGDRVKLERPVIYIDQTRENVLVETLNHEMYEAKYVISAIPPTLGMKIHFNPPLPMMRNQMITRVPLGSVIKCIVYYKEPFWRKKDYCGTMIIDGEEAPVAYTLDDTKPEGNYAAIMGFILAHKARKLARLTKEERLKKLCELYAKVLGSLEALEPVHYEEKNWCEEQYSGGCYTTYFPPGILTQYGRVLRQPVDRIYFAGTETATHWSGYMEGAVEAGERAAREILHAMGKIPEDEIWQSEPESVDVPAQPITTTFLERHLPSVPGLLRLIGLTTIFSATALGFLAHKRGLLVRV
Kind of test: Inhibition of recombinant human MAO-B expressed in insect cells assessed as inhibition of oxidation of kynuramine to 4-hydroxyquinoline after 20 mins by fluorescence spectrophotometry. The procedure, abridged:
(§1)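 Enzyme source was insect-cell microsomes carrying recombinant hMAO-A or hMAO-B. Kynuramine substrate was oxidized to 4-hydroxyquinoline in 100 mM potassium phosphate, pH 7.4, made isotonic with 20.2 mM KCl, with 4% DMSO and varied inhibitor concentrations. Product was read by fluorescence (ex 310/em 400 nm) against a linear calibration curve. Controls excluded inhibitor fluorescence or quenching. IC50 came from a one-site competition fit of initial rate versus log[inhibitor]; mean ± SD of triplicates.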

Test [2] concerns the target T2, Amine oxidase [flavin-containing] A (Homo sapiens, UniProt P21397).
T2 sequence (P21397 whole entry): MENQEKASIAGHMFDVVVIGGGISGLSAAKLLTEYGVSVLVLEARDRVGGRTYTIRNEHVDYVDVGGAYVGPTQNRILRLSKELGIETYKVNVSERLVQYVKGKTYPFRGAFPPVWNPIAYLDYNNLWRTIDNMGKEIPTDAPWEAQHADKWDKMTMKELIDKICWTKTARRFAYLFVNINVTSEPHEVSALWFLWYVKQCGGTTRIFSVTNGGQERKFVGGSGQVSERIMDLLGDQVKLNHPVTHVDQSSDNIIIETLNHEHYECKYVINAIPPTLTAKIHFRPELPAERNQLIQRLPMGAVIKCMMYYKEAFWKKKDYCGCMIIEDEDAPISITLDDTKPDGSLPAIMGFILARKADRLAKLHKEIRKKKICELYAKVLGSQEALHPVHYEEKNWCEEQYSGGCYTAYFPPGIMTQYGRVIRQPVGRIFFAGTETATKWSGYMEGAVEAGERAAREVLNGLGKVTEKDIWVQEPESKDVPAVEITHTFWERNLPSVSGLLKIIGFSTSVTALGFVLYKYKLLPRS
Kind of test: Inhibition of recombinant human MAO-A expressed in insect cells assessed as inhibition of oxidation of kynuramine to 4-hydroxyquinoline after 20 mins by fluorescence spectrophotometry. A digest of the protocol: as §1

The species named for a further test is Homo sapiens. As to the kind of experiment: Selectivity ratio of IC50 for recombinant human MAO-B expressed in insect cells to IC50 for recombinant human MAO-A expressed in insect cells.

Take `CC1=C(/C=N/Nc2nc(-c3cccc([N+](=O)[O-])c3)cs2)C(C)(C)CC=C1`: the results for the IC50 in test [1] (read-out: IC50) and in test [2] (read-out: IC50) were 0.1 µM and 9.93 µM, respectively.
Regarding `CC1=C(/C=N/N(C)C(N)=S)C(C)(C)CC=C1`, the 50% inhibitory concentration (IC50) (usually the concentration that inhibits the measured activity by half) in test [1] (read-out: IC50) stood at 117 µM; in test [2] (read-out: IC50), 93.2 µM.
For `CC1=C(/C=N/N=C2\SCC(=O)N2Cc2ccccc2)C(C)(C)CC=C1` the same measures were 215 µM and 86.6 µM.
As for `CC(/C=C/C=C(\C)C(=O)O[C@@H]1O[C@H](CO[C@@H]2O[C@H](CO)[C@@H](O)[C@H](O)[C@H]2O)[C@@H](O)[C@H](O)[C@H]1O)=C\C=C\C=C(C)\C=C\C=C(/C)C(=O)O[C@@H]1O[C@H](CO[C@@H]2O[C@H](CO)[C@@H](O)[C@H](O)[C@H]2O)[C@@H](O)[C@H](O)[C@H]1O` [CROCIN], the IC50 in test [1] (read-out: IC50) was found to be 128 µM; in test [2] (read-out: IC50), 170 µM.
Turning to `CC1=C(C=O)C(C)(C)CC=C1`, the half-inhibitory concentration (IC50) result in test [1] and in test [2] was “Not Active” each time.
In the case of `CC1=C(/C=N/NC(N)=S)C(C)(C)CC=C1`, the IC50 was found to be 74.5 µM in test [1] (read-out: IC50) and 56.8 µM in test [2] (read-out: IC50).
As for `CC1=C(/C=N/NC(=S)Nc2ccccc2)C(C)(C)CC=C1`, the results for the half-maximal inhibitory concentration (IC50) in test [1] (read-out: IC50) and in test [2] (read-out: IC50) were 224 µM and 19.5 µM, respectively. Moreover, the Ratio IC50 in the test filed under Homo sapiens was determined as 11.
As to `CC1=C(/C=N/N=C2/NC(=O)CS2)C(C)(C)CC=C1`, the IC50 in test [1] (read-out: IC50) came out at 168 µM; in test [2] (read-out: IC50), 132 µM.
The like results for `CC1=C(/C=N/NC(N)=O)C(C)(C)CC=C1` were, in that order, 111 µM and 164 µM.
